# What was measured:
# Cavia porcellus [1] = organism: Cavia porcellus; test: Agonistic potency on the guinea pig ileal longitudinal muscle (GPI) relative to morphine.; format: functional, Muscle tissue
# Procedure, shortened: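 Isolated guinea pig ileal longitudinal muscle was prepared by the Rang method. […] Only inhibition of contraction greater than 80% was counted.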
# Cavia porcellus [2] = organism: Cavia porcellus; test: Irreversible antagonism to morphine was evaluated after 30 min incubation of GPI with the compound at 20 nM conc.; format: functional
# Procedure, shortened: (§1)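 Guinea pig ileal longitudinal muscle was incubated with compound at the stated concentrations for 30 min, then washed 20 times. […] Result is the agonist IC50 after treatment divided by the control agonist IC50 in the same preparation.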
# Cavia porcellus [3] = organism: Cavia porcellus; test: Irreversible antagonism to nalorphine was evaluated after 30 min incubation of GPI with the compound at 20 nM conc.; format: functional; procedure, shortened: as §1
# Cavia porcellus [4] = organism: Cavia porcellus; test: Irreversible antagonism to morphine was evaluated after 30 min incubation of GPI with the compound at 200 nM conc.; format: functional; procedure, shortened: as §1
# Cavia porcellus [5] = organism: Cavia porcellus; test: Irreversible antagonism to nalorphine was evaluated after 30 min incubation of GPI with the compound at 200 nM conc.; format: functional; procedure, shortened: as §1
# Mus musculus [6] = organism: Mus musculus; test: Antagonist potency relative to morphine at 20 nM concentration; format: functional
# Procedure, shortened: (§2)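 Mouse vas deferens (Henderson method) was pretreated with compound for 30 min, then washed 20 times. […] Result is the agonist IC50 after treatment divided by the control IC50 in the same tissue. Where the agonist fell short of a full (>70%) response, an IC30 ratio was estimated from the plotted curves.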
# Mus musculus [7] = organism: Mus musculus; test: (§3) Agonist activity measured on mouse vas deferens (MVD); format: functional
# Mus musculus [8] = organism: Mus musculus; test: Antagonist potency relative to morphine at 200 nM concentration; format: functional; procedure, shortened: as §2
# Mus musculus [9] = organism: Mus musculus; test: Antagonist potency relative to DADLE at 200 nM concentration; format: functional; procedure, shortened: as §2
# Mus musculus [10] = organism: Mus musculus; test: Percent of maximum inhibition of contraction of mouse vas deferens (MVD); format: functional
# Mus musculus [11] = organism: Mus musculus; test: Antagonist potency relative to DADLE at 20 nM concentration; format: functional; procedure, shortened: as §2
# Mus musculus [12] = organism: Mus musculus; test: as §3; format: functional, organism-based
# Cavia porcellus [13] = organism: Cavia porcellus; test: Irreversible antagonism to ethylketazocine (EK) was evaluated after 30 min incubation of GPI with the compound at 1000 nM conc.; format: functional; procedure, shortened: as §1
# Cavia porcellus [14] = organism: Cavia porcellus; test: Agonistic activity on the guinea pig ileal longitudinal muscle (GPI) relative to morphine at a dose of 1 uM; format: functional, Muscle tissue
# Cavia porcellus [15] = organism: Cavia porcellus; test: Irreversible antagonism to morphine was evaluated after 30 min incubation of GPI with the compound at 1000 nM conc.; format: functional; procedure, shortened: as §1
# Cavia porcellus [16] = organism: Cavia porcellus; test: Irreversible antagonism to ethylketazocine (EK) was evaluated after 30 min incubation of GPI with the compound at 200 nM conc.; format: functional; procedure, shortened: as §1
# Cavia porcellus [17] = organism: Cavia porcellus; test: Irreversible antagonism to ethylketazocine (EK) was evaluated after 30 min incubation of GPI with the compound at 20 nM conc.; format: functional; procedure, shortened: as §1
# Cavia porcellus [18] = organism: Cavia porcellus; test: Irreversible antagonism to morphine was evaluated after 30 min incubation of GPI with the compound at 500 nM conc.; format: functional; procedure, shortened: as §1
# Cavia porcellus [19] = organism: Cavia porcellus; test: Irreversible antagonism to ethylketazocine (EK) was evaluated after 30 min incubation of GPI with the compound at 500 nM conc.; format: functional; procedure, shortened: as §1
# Mus musculus [20] = organism: Mus musculus; test: Antagonist potency relative to morphine at 100 nM concentration; format: functional; procedure, shortened: as §2
# Mus musculus [21] = organism: Mus musculus; test: Antagonist potency relative to DADLE at 100 nM concentration; format: functional; procedure, shortened: as §2
# Mus musculus [22] = organism: Mus musculus; test: Irreversible antagonistic potency in mouse vas deferens (MVD); format: functional
# Procedure, shortened: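 Mouse vas deferens (Henderson method) was pretreated with compound for 30 min, then washed 20 times. Where the agonist fell short of a full (>70%) response, an IC30 ratio was estimated from the plotted curves.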
# Cavia porcellus [23] = organism: Cavia porcellus; test: Irreversible antagonistic potency in guinea pig ileal longitudinal muscle (GPI); format: functional; conditions: Muscle tissue
SMILES,IC50 ratio (Cavia porcellus [1]),IC50 ratio (Cavia porcellus [2]),IC50 ratio (Cavia porcellus [3]),IC50 ratio (Cavia porcellus [4]),IC50 ratio (Cavia porcellus [5]),IC50 ratio (Mus musculus [8]),IC50 ratio (Mus musculus [9]),further results
COC(=O)/C=C\C(=O)N[C@H]1CC[C@@]2(O)C3Cc4ccc(O)c5c4C2(CCN3CC2CC2)[C@H]1O5 (stereo partly specified),0.8,0.95,0.49,1.1,0.98,,,
CCC(=O)N[C@H]1CCC2(O)C3Cc4ccc(O)c5c4C2(CCN3CC2CC2)[C@H]1O5 (stereo partly specified),2.9,1.1,0.7,1,0.9,,,
Oc1ccc2c3c1O[C@H]1[C@H](N=C=S)CC[C@@]4(O)C(C2)N(CC2CC2)CCC314 (stereo partly specified),1.9,6.9,1.5,14.9,1.4,120,6.9,IC50 ratio (Mus musculus [6]): 13.8; IC30 (Mus musculus [7]): 100 nM; max inhibition (Mus musculus [10]): 43%; IC50 ratio (Mus musculus [11]): 1.8
O=C(CI)N[C@@H]1CCC2(O)C3Cc4ccc(O)c5c4C2(CCN3CC2CC2)[C@H]1O5 (stereo partly specified),,2.4,1.2,2.1,1.2,20,1.8,IC50 (Mus musculus [12]): > 1000 nM; IC50 ratio (Cavia porcellus [13]): 0.7; max inhibition (Cavia porcellus [14]): 55%
C=CC(=O)N[C@@H]1CCC2(O)C3Cc4ccc(O)c5c4C2(CCN3CC2CC2)[C@H]1O5 (stereo partly specified),,1.9,1.1,4.2,1.4,,,IC50 ratio (Cavia porcellus [13]): 1.5; IC50 ratio (Cavia porcellus [15]): 2.9; max inhibition (Cavia porcellus [14]): 40%
COC(=O)/C=C\C(=O)N[C@@H]1CC[C@@]2(O)C3Cc4ccc(O)c5c4C2(CCN3CC2CC2)[C@H]1O5 (stereo partly specified),1.1,1.5,1,0.63,0.6,,,
COC(=O)/C=C/C(=O)N[C@H]1CC[C@@]2(O)[C@H]3Cc4ccc(O)c5c4[C@@]2(CCN3CC2CC2)[C@H]1O5,7.3,1.2,0.92,0.87,,0.52,0.37,IC50 ratio (Cavia porcellus [16]): 0.86; IC30 (Mus musculus [7]): 80 nM; max inhibition (Mus musculus [10]): 60%
C=CC(=O)N[C@H]1CCC2(O)C3Cc4ccc(O)c5c4C2(CCN3CC2CC2)[C@H]1O5 (stereo partly specified),1.5,1.2,0.78,1.2,0.8,,,
O=C(CI)N[C@H]1CCC2(O)C3Cc4ccc(O)c5c4C2(CCN3CC2CC2)[C@H]1O5 (stereo partly specified),0.49,0.97,1.2,1.1,0.87,2.5,1.2,IC30 (Mus musculus [7]): 200 nM; max inhibition (Mus musculus [10]): 60%
CCC(=O)N[C@@H]1CCC2(O)C3Cc4ccc(O)c5c4C2(CCN3CC2CC2)[C@H]1O5 (stereo partly specified),0.81,1.3,1,1.5,0.85,,,
Oc1ccc2c3c1O[C@H]1[C@@H](N=C=S)CC[C@@]4(O)C(C2)N(CC2CC2)CCC314 (stereo partly specified),9.6,2.1,,2.4,1.2,10.7,6.6,IC50 ratio (Mus musculus [6]): 3.1; IC30 (Mus musculus [7]): 100 nM; IC50 ratio (Cavia porcellus [17]): 0.8; IC50 ratio (Cavia porcellus [18]): 2.3; max inhibition (Mus musculus [10]): 45%; IC50 ratio (Mus musculus [11]): 1.2; IC50 ratio (Cavia porcellus [19]): 1.4
COC(=O)/C=C/C(=O)N[C@@H]1CC[C@@]2(O)[C@H]3Cc4ccc(O)c5c4[C@@]2(CCN3CC2CC2)[C@H]1O5,5,6,,,,10.6,1.1,IC50 ratio (Cavia porcellus [16]): 1.2; IC50 ratio (Cavia porcellus [17]): 1; IC50 ratio (Mus musculus [20]): 3.9; IC50 ratio (Cavia porcellus [13]): 1.3; IC50 ratio (Cavia porcellus [15]): 18.8; IC50 ratio (Mus musculus [21]): 1.8
CC(C)C[C@@H](NC(=O)[C@H](Cc1ccccc1)NC(=O)CNC(=O)[C@@H](C)NC(=O)[C@@H](N)Cc1ccc(O)cc1)C(=O)O [DADLE],,,,,,,,IC50 (Mus musculus [22]): 0.357 nM
CCOc1ccc2c(c1)C1(C)CCN(CC3CC3)C(C2=O)C1C (stereo unspecified) [ETHYLKETAZOCINE],,,,,,,,IC50 (Cavia porcellus [23]): 0.973 nM
C=CCN1CC[C@]23c4c5ccc(O)c4O[C@H]2[C@@H](O)C=C[C@H]3[C@H]1C5 [NALORPHINE],,,,,,,,IC50 (Cavia porcellus [23]): 51.3 nM

# Source: ChEMBL document CHEMBL1122279, “Importance of C-6 chirality in conferring irreversible opioid antagonism to naltrexone-derived affinity labels” (J Med Chem, 1983)
